Source: ChEMBL document CHEMBL1141088, “A new pyridazine series of GABAA alpha5 ligands” (J Med Chem, 2005)

Target: GABA-A receptor; alpha-5/beta-3/gamma-2 (Homo sapiens) (UniProt P18507+P28472+P31644)
Experiment: Efficacy at GABAA alpha-5-beta-3-gamma-2 receptor expressed in mouse fibroblast L(tk-) cells measured at 300 nM derived from at least three plates/day screened over a minimum of 2 days
Format: functional, cell-based
Method in brief: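 FRET membrane-potential (VIPR) assay in L(tk-) cells with receptor expression induced 24 h by 1 µM dexamethasone. Dye-loaded 30 min in low-Cl- HEPES buffer pH 7.4: 4 µM CC2-DMPE, 1 µM DiSBAC2(3), 0.5 mM tartrazine. Basal read 8 s, compound at 300 nM, half-maximal GABA 22 s later, 1 Hz reads. Background-subtracted 460/580 nm ratio, normalized to DMCM as -100%.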

Efficacy: -32
SMILES: N#Cc1cccc(-c2cnnc(-c3ccccc3)c2)c1
